Six compounds from ChEMBL document CHEMBL1828624, “Synthesis and antioxidant activity of oxazolyl/thiazolylsulfonylmethyl pyrazoles and isoxazoles” (Eur J Med Chem, 2011) can be followed below.

Assay type in all cases: functional
Test [1] has as its system Radical scavenging activity. Nature of the test: Antioxidant activity assessed as DPPH free radical scavenging activity at 50 ug/ml after 30 mins by spectrophotometric analysis relative to control. In outline: (§1)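 Compounds in methanol at […] were mixed with 0.004% (w/v) methanolic DPPH. After 30 min at room temperature, absorbance was read at 517 nm against a blank. Percent inhibition was calculated from control (all reagents minus compound) and sample absorbances. Run in triplicate.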

The test system of test [2] is Radical scavenging activity. Description: Antioxidant activity assessed as DPPH free radical scavenging activity at 75 ug/ml after 30 mins by spectrophotometric analysis relative to control. In outline:
as §1
On the technique in general: DPPH is a stable violet radical that fades when it is reduced.

Test [3] concerns Radical scavenging activity. Description: Antioxidant activity assessed as DPPH free radical scavenging activity at 100 ug/ml after 30 mins by spectrophotometric analysis relative to control. Summed up:
as §1

For test [4], the system named is Radical scavenging activity. Nature of the test: Antioxidant activity assessed as DPPH free radical scavenging activity after 30 mins by spectrophotometric analysis. Summed up: as §1
A short description of test [5]: Antioxidant activity assessed as nitric oxide scavenging activity at 50 ug/ml after 150 mins by Griess method relative to control. Summed up: (§2)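 NO was generated from sodium nitroprusside (10 mM) in phosphate buffer saline (0.2 M, pH 7.4). Compounds were added at […] and incubated 150 min at 25 °C. Percent scavenging was calculated from control (all reagents minus compound) and sample absorbances. Run in triplicate.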
In general terms: The Griess reaction detects nitrite, a stable product of nitric oxide.

The nature of test [6]: Antioxidant activity assessed as nitric oxide scavenging activity at 75 ug/ml after 150 mins by Griess method relative to control. Summed up:
as §2

Test [7] can be described thus: Antioxidant activity assessed as nitric oxide scavenging activity at 100 ug/ml after 150 mins by Griess method relative to control. In outline:
as §2

Test [8] can be described thus: Antioxidant activity assessed as hydrogen peroxide scavenging activity at 50 ug/ml relative to control.
The nature of test [9]: Antioxidant activity assessed as hydrogen peroxide scavenging activity at 75 ug/ml relative to control.
The nature of test [10]: Antioxidant activity assessed as hydrogen peroxide scavenging activity at 100 ug/ml relative to control.

Structures are written as SMILES. In brackets after ≈: the same amount, converted by molar mass. Activity calls are given as the source filed them. The rule behind the calls is not given here.

For the compound `O=S(=O)(CC1=NCCO1)C1C(c2ccccc2)=NN(c2ccccc2)C1c1ccccc1` (stereo not given), the inhibition (commonly how much of the control response was suppressed) is 48.2% in test [1], 53.4% in test [2] and 58% in test [3]. The half-inhibitory concentration (IC50) (usually the concentration that inhibits the measured activity by half) in [4] worked out at 86.25 µg/mL (≈ 194 µM). Also, the Activity was found to be 46.7% in test [5]; 51.4% in [6]; 57.9% in test [7]; 44.4% in test [8]; 45.5% in test [9]; 48.1% in test [10].
`COc1ccc(-c2noc(-c3ccc(C)cc3)c2S(=O)(=O)CC2=NCCS2)cc1`: the inhibition entry in test [1], in test [2] and in test [3] was “inactive” in each case. Also, in test [4], the IC50 entry is recorded as “Not Active”. Further, the result in test [5], in test [6], in test [7], in [8], in [9] and in test [10] was inactive.
For the compound `O=S(=O)(CC1=NCCS1)c1c(-c2ccc(Cl)cc2)nn(-c2ccccc2)c1-c1ccc(Cl)cc1`, the inhibition entry in test [1], in test [2] and in test [3] was “inactive” each time. Also, the IC50 entry in [4] is reported as “Not Active”. For the same compound, the outcome in [5], in [6], in test [7], in test [8], in test [9] and in test [10] was inactive.
`O=S(=O)(CC1=NCCO1)c1c(-c2ccccc2)noc1-c1ccccc1`: the inhibition in test [1] came out at 61.6%; in test [2], 65.8%; in [3] it was 72%. In test [4], the IC50 stood at 69.47 µg/mL (≈ 189 µM). In addition, the Activity stood at 56.7% in test [5]; 57.3% in test [6]; 62.1% in [7]; 57.2% in test [8]; 58.1% in test [9]; 60.1% in test [10].
With `O=S(=O)(CC1=NCCO1)c1c(-c2ccc(Cl)cc2)noc1-c1ccc(Cl)cc1`, the inhibition result in [1], in test [2] and in [3] was “inactive” each time. For the same compound, in test [4], the IC50 entry is “Not Active”. Besides, the outcome in test [5], in [6], in test [7], in test [8], in test [9] and in test [10] was inactive.
Regarding `O=S(=O)(CC1=NCCS1)c1n[nH]cc1-c1ccc(Cl)cc1`, the inhibition result in [1], in [2] and in test [3] was “inactive” in each case. Besides, the IC50 result in test [4] is “Not Active”. The outcome in [5], in test [6], in test [7], in test [8], in [9] and in test [10] was inactive.
